Consider ten compounds from ChEMBL document CHEMBL1128495, “Synthetic chemical diversity: solid phase synthesis of libraries of C2 symmetric inhibitors of HIV protease containing diamino diol and diamino alcohol cores” (J Med Chem, 1995).

For experiment [1], the target named is Human immunodeficiency virus type 1 protease (Human immunodeficiency virus 1, UniProt Q72874). The experiment is described as follows: Inhibition of HIV protease. The method in brief:
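Fluorometric HIV protease activity assay on unpurified samples. Concentrations were calculated from the weight of unpurified material, with no correction for impurities. Each sample was tested at 3–5 concentrations where feasible, and IC50 was derived from the percent-inhibition data.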

Experiment [2] addresses Human immunodeficiency virus type 1 protease (Human immunodeficiency virus 1) (UniProt Q72874). The experiment is described as follows: Inhibitory activity against HIV Protease at a dose of 0.5 nM. The method in brief: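 Fluorometric HIV protease activity assay run on an unpurified sample. Concentration was based on the weight of unpurified material, with no correction for impurities. Percent inhibition was read at a single concentration of 0.5 nM.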

For orientation: IC50 means the concentration at which inhibition is half-maximal. Low readings indicate inhibition by little substance, high ones a need for much substance. `Cc1nc(C)c(C(=O)N[C@H](C(=O)N[C@@H](Cc2ccccc2)C[C@H](O)[C@H](Cc2ccccc2)NC(=O)[C@@H](NC(=O)c2sc(C)nc2C)C(C)C)C(C)C)s1` came in with an IC50 in experiment [1] of 13 nM.

Compound `CC(C)[C@H](NC(=O)C(O)(c1ccccc1)c1ccccc1)C(=O)N[C@@H](Cc1ccccc1)C[C@H](O)[C@H](Cc1ccccc1)NC(=O)[C@@H](NC(=O)C(O)(c1ccccc1)c1ccccc1)C(C)C` had an IC50 in experiment [1] of 160 nM.

In experiment [1], `CC(C)[C@H](NC(=O)CSc1ncccn1)C(=O)N[C@@H](Cc1ccccc1)C[C@H](O)[C@H](Cc1ccccc1)NC(=O)[C@@H](NC(=O)CSc1ncccn1)C(C)C` returned a half-maximal inhibitory concentration (IC50) of under 1 nM.

Consider `CC(C)[C@H](NC(=O)Cc1csc(N)n1)C(=O)N[C@@H](Cc1ccccc1)[C@@H](O)[C@H](O)[C@H](Cc1ccccc1)NC(=O)[C@@H](NC(=O)Cc1csc(N)n1)C(C)C`, for which, in experiment [1], the IC50 came to 12 nM.

As for `Cc1nc(C)c(C(=O)N[C@H](C(=O)N[C@@H](Cc2ccccc2)[C@@H](O)[C@H](O)[C@H](Cc2ccccc2)NC(=O)[C@@H](NC(=O)c2sc(C)nc2C)C(C)C)C(C)C)s1`, the IC50 in experiment [1] amounted to 860 nM.

Usually inhibition stands for the share of the control response that was lost under treatment. `CC(C)[C@H](NC(=O)CC1NC(=O)NC1=O)C(=O)N[C@@H](Cc1ccccc1)C[C@H](O)[C@H](Cc1ccccc1)NC(=O)[C@@H](NC(=O)CC1NC(=O)NC1=O)C(C)C` (some centres undefined) displayed an IC50 in experiment [1] of under 1 nM. In experiment [2], this compound had an inhibition of 43%.

Turning to `CC(C)[C@H](NC(=O)Cc1csc(N)n1)C(=O)N[C@@H](Cc1ccccc1)C[C@H](O)[C@H](Cc1ccccc1)NC(=O)[C@@H](NC(=O)Cc1csc(N)n1)C(C)C`, in experiment [1], the IC50 is under 1 nM. Also, in experiment [2], the inhibition worked out at 40%.

Take `COc1cc(CC(=O)N[C@H](C(=O)N[C@@H](Cc2ccccc2)C[C@H](O)[C@H](Cc2ccccc2)NC(=O)[C@@H](NC(=O)Cc2cc(OC)c(OC)c(OC)c2)C(C)C)C(C)C)cc(OC)c1OC`: the IC50 in experiment [1] was under 1 nM. This compound also yielded an inhibition in experiment [2] of 71%.

Consider `CC(C)[C@H](NC(=O)CC1NC(=O)NC1=O)C(=O)N[C@@H](Cc1ccccc1)[C@@H](O)[C@H](O)[C@H](Cc1ccccc1)NC(=O)[C@@H](NC(=O)CC1NC(=O)NC1=O)C(C)C` (some centres undefined), for which, in experiment [1], the IC50 amounted to 9.6 nM. For the same compound, in experiment [2], the inhibition worked out at 33%.

`CC(C)[C@H](NC(=O)C(O)(c1ccccc1)c1ccccc1)C(=O)N[C@@H](Cc1ccccc1)[C@@H](O)[C@H](O)[C@H](Cc1ccccc1)NC(=O)[C@@H](NC(=O)C(O)(c1ccccc1)c1ccccc1)C(C)C`: the IC50 in experiment [1] turned out to be 6400 nM.
